Values after ≈ are worked out from the molar mass of the structure shown. Active and inactive are the calls of the source.
Legend:
Mus musculus [1] = experiment: Toxicity in PS mouse allografted with mouse P388 cells assessed as change in body weight at 3.1 ug/kg relative to control; type: organism-based; settings: in vivo, 0.0031 mg/kg
Procedure, shortened: (§1)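 P388 (PS) leukemia in mice, 6 mice per dose group. Weight change is the difference in grams between treated and control animals. Survivors are recorded on toxicity day, normally 4 days after the first injection.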

Mus musculus [2] = experiment: Toxicity in PS mouse allografted with mouse P388 cells assessed as change in body weight at 1.6 ug/kg relative to control; type: organism-based; settings: in vivo, 0.0016 mg/kg; procedure, shortened: as §1
Mus musculus [3] = experiment: Toxicity in PS mouse allografted with mouse P388 cells assessed as change in body weight at 0.8 ug/kg relative to control; type: organism-based; settings: in vivo, 0.0008 mg/kg
Procedure, shortened: (§2)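 PS (P388 leukemia) mice, six per dose group. Toxicity read as the difference in grams between the weights of treated and control animals.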

Mus musculus [4] = experiment: Toxicity in PS mouse allografted with mouse P388 cells assessed as change in body weight at 0.4 ug/kg relative to control; type: organism-based; settings: in vivo, 0.0004 mg/kg; procedure, shortened: as §2
Mus musculus [5] = experiment: Toxicity in PS mouse allografted with mouse P388 cells assessed as change in body weight at 0.2 ug/kg relative to control; type: organism-based; settings: in vivo, 0.0002 mg/kg; procedure, shortened: as §2
Mus musculus [6] = experiment: Toxicity in PS mouse allografted with mouse P388 cells assessed as survival at 50 ug/kg after 4 days; type: organism-based; settings: in vivo, 0.05 mg/kg, 96 h
Procedure, shortened: (§3)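 PS (P388) leukemic mice, six started per dose group. Toxicity scored as survivors on the toxicity day over the number of mice started. The toxicity day is normally 4 days after the first injection.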

Mus musculus [7] = experiment: Toxicity in PS mouse allografted with mouse P388 cells assessed as survival at 25 ug/kg after 4 days; type: organism-based; settings: in vivo, 0.025 mg/kg, 96 h; procedure, shortened: as §3
Mus musculus [8] = experiment: Toxicity in PS mouse allografted with mouse P388 cells assessed as survival at 12.5 ug/kg after 4 days; type: organism-based; settings: in vivo, 0.0125 mg/kg, 96 h; procedure, shortened: as §3
Mus musculus [9] = experiment: Toxicity in PS mouse allografted with mouse P388 cells assessed as survival at 6.2 ug/kg after 4 days; type: organism-based; settings: in vivo, 0.0062 mg/kg, 96 h; procedure, shortened: as §3
Mus musculus [10] = experiment: Toxicity in PS mouse allografted with mouse P388 cells assessed as survival at 3.1 ug/kg after 4 days; type: organism-based; settings: in vivo, 0.0031 mg/kg, 96 h; procedure, shortened: as §3
Mus musculus [11] = experiment: Toxicity in PS mouse allografted with mouse P388 cells assessed as survival at 1.6 ug/kg after 4 days; type: organism-based; settings: in vivo, 0.0016 mg/kg, 96 h; procedure, shortened: as §3
Mus musculus [12] = experiment: Toxicity in PS mouse allografted with mouse P388 cells assessed as survival at 0.8 ug/kg after 4 days; type: organism-based; settings: in vivo, 0.0008 mg/kg, 96 h; procedure, shortened: as §3
Mus musculus [13] = experiment: Toxicity in PS mouse allografted with mouse P388 cells assessed as survival at 0.4 ug/kg after 4 days; type: organism-based; settings: in vivo, 0.0004 mg/kg, 96 h; procedure, shortened: as §3
Mus musculus [14] = experiment: Toxicity in PS mouse allografted with mouse P388 cells assessed as survival at 0.2 ug/kg after 4 days; type: organism-based; settings: in vivo, 0.0002 mg/kg, 96 h; procedure, shortened: as §3
Mus musculus [15] = experiment: Toxicity in PS mouse allografted with mouse P388 cells assessed as survival at 0.1 ug/kg after 4 days; type: organism-based; settings: in vivo, 0.0001 mg/kg, 96 h; procedure, shortened: as §3
Mus musculus [16] = experiment: Toxicity in PS mouse allografted with mouse P388 cells assessed as change in body weight at 50 ug/kg relative to control; type: organism-based; settings: in vivo, 0.05 mg/kg; procedure, shortened: as §1
Mus musculus [17] = experiment: Toxicity in PS mouse allografted with mouse P388 cells assessed as change in body weight at 25 ug/kg relative to control; type: organism-based; settings: in vivo, 0.025 mg/kg; procedure, shortened: as §1
Mus musculus [18] = experiment: Toxicity in PS mouse allografted with mouse P388 cells assessed as change in body weight at 12.5 ug/kg relative to control; type: organism-based; settings: in vivo, 0.0125 mg/kg; procedure, shortened: as §1
Mus musculus [19] = experiment: Toxicity in PS mouse allografted with mouse P388 cells assessed as change in body weight at 6.2 ug/kg relative to control; type: organism-based; settings: in vivo, 0.0062 mg/kg; procedure, shortened: as §1
Mus musculus [20] = experiment: Toxicity in PS mouse allografted with mouse P388 cells assessed as change in body weight at 0.1 ug/kg relative to control; type: organism-based; settings: in vivo, 0.0001 mg/kg; procedure, shortened: as §2
P388 [21] = experiment: Antitumor activity against mouse P388 cells allografted in PS mouse assessed as median survival time at 50 ug/kg relative to control; type: functional
Procedure, shortened: (§4)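 P388 leukemia (PS) in mice, six mice started per dose group. Read-out is T/C: median survival time of the treated group divided by that of the untreated control group, expressed as a percent. The NIH protocol counts a compound as active when T/C > 125%.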

P388 [22] = experiment: Antitumor activity against mouse P388 cells allografted in PS mouse assessed as median survival time at 25 ug/kg relative to control; type: functional; procedure, shortened: as §4
P388 [23] = experiment: Antitumor activity against mouse P388 cells allografted in PS mouse assessed as median survival time at 12.5 ug/kg relative to control; type: functional; procedure, shortened: as §4
P388 [24] = experiment: Antitumor activity against mouse P388 cells allografted in PS mouse assessed as median survival time at 6.2 ug/kg relative to control; type: functional; procedure, shortened: as §4
P388 [25] = experiment: Antitumor activity against mouse P388 cells allografted in PS mouse assessed as median survival time at 3.1 ug/kg relative to control; type: functional; procedure, shortened: as §4
P388 [26] = experiment: Antitumor activity against mouse P388 cells allografted in PS mouse assessed as median survival time at 1.6 ug/kg relative to control; type: functional; procedure, shortened: as §4
P388 [27] = experiment: Antitumor activity against mouse P388 cells allografted in PS mouse assessed as median survival time at 0.8 ug/kg relative to control; type: functional; procedure, shortened: as §4
P388 [28] = experiment: Antitumor activity against mouse P388 cells allografted in PS mouse assessed as median survival time at 0.4 ug/kg relative to control; type: functional; procedure, shortened: as §4
P388 [29] = experiment: Antitumor activity against mouse P388 cells allografted in PS mouse assessed as median survival time at 0.2 ug/kg relative to control; type: functional; procedure, shortened: as §4
P388 [30] = experiment: Antitumor activity against mouse P388 cells allografted in PS mouse assessed as median survival time at 0.1 ug/kg relative to control; type: functional; procedure, shortened: as §4
Tubulin (Homo sapiens) = Tubulin (Homo sapiens) (UniProt P68371+Q9H4B7+P0DPH7+P68366+Q13509+Q71U36+P04350+Q3ZCM7+P07437+P68363+Q9BQE3+Q6PEY2+Q13885+Q9BVA1+Q9BUF5); experiment: Inhibition of brain tubulin polymerization (unknown origin) at 37 degC by spectrophotometry
Paracentrotus lividus = experiment: Antimitotic activity against sea urchin eggs assessed as drug level causing inhibition of mitosis; type: functional; settings: Egg
KB = experiment: Cytotoxicity against human KB cells; type: functional; settings: read-out: ED50 (the source's name)

SMILES | Activity (Mus musculus [1]) [g] | Activity (Mus musculus [2]) [g] | Activity (Mus musculus [3]) [g] | Activity (Mus musculus [4]) [g] | Activity (Mus musculus [5]) [g] | Activity (Mus musculus [6]) | Activity (Mus musculus [7]) | Activity (Mus musculus [8]) | Activity (Mus musculus [9]) | Activity (Mus musculus [10]) | Activity (Mus musculus [11]) | Activity (Mus musculus [12]) | Activity (Mus musculus [13]) | Activity (Mus musculus [14]) | Activity (Mus musculus [15]) | Activity (Mus musculus [16]) [g] | Activity (Mus musculus [17]) [g] | Activity (Mus musculus [18]) [g] | Activity (Mus musculus [19]) [g] | Activity (Mus musculus [20]) [g] | further results
CCC(=O)N(C)[C@@H](C)C(=O)O[C@H]1CC(=O)N(C)c2cc(cc(OC)c2Cl)C/C(C)=C/C=C/[C@@H](OC)[C@@]2(O)C[C@H](OC(=O)N2)[C@@H](C)[C@@H]2O[C@@]12C | -0.6 | -1.2 | -1.1 | -0.8 | -1.1 | Toxic | Non-toxic | Non-toxic | Non-toxic | Non-toxic | Non-toxic | Non-toxic | Non-toxic | Non-toxic | Non-toxic | -1.2 | -2.2 | -1.3 | -2.1 | -1.1 | T/C (P388 [21]): <80%; T/C (P388 [22]): <80%; T/C (P388 [23]): 104%; T/C (P388 [24]): 125%; T/C (P388 [25]): 150%; T/C (P388 [26]): 154%; T/C (P388 [27]): 145%; T/C (P388 [28]): 137%; T/C (P388 [29]): 120%; T/C (P388 [30]): 137%; inhibition (Tubulin (Homo sapiens)): Active; Activity (Paracentrotus lividus): 1 ×10⁻⁸ mol/L
COc1cc2cc(c1Cl)N(C)C(=O)C[C@H](OC(=O)[C@H](C)N(C)C(=O)CC(C)C)[C@]1(C)O[C@H]1[C@H](C)[C@@H]1C[C@@](O)(NC(=O)O1)[C@H](OC)/C=C/C=C(\C)C2 | 0.2 | -1.3 | 0.7 | -1.1 | -0.6 | Non-toxic | Non-toxic | Non-toxic | Non-toxic | Non-toxic | Non-toxic | Non-toxic | Non-toxic | Non-toxic | Non-toxic | -0.5 | -0.4 | 1.3 | 0.8 | 1.4 | T/C (P388 [21]): <80%; T/C (P388 [22]): 116%; T/C (P388 [23]): 187%; T/C (P388 [24]): 154%; T/C (P388 [25]): 158%; T/C (P388 [26]): 154%; T/C (P388 [27]): 133%; T/C (P388 [28]): 125%; T/C (P388 [29]): 125%; T/C (P388 [30]): 120%; inhibition (Tubulin (Homo sapiens)): Active; Activity (Paracentrotus lividus): 1 ×10⁻⁸ mol/L
COc1cc2cc(c1Cl)N(C)C(=O)C[C@H](OC(=O)[C@H](C)N(C)C(=O)C(C)C)[C@]1(C)O[C@H]1[C@H](C)[C@@H]1C[C@@](O)(NC(=O)O1)[C@H](OC)/C=C/C=C(\C)C2 | -0.9 | 0 | 0.1 | 0.4 | 0.1 | Toxic | Non-toxic | Non-toxic | Non-toxic | Non-toxic | Non-toxic | Non-toxic | Non-toxic | Non-toxic | Non-toxic | 0.1 | 0.1 | 0.1 | -1.3 | 0.3 | T/C (P388 [21]): <80%; T/C (P388 [22]): <80%; T/C (P388 [23]): 120%; T/C (P388 [24]): 155%; T/C (P388 [25]): 145%; T/C (P388 [26]): 155%; T/C (P388 [27]): 190%; T/C (P388 [28]): 155%; T/C (P388 [29]): 165%; T/C (P388 [30]): 125%; EC50 (KB): 0.0036 ng/mL (≈ 0.005 nM); inhibition (Tubulin (Homo sapiens)): Active; Activity (Paracentrotus lividus): 1 nM
COc1cc2cc(c1Cl)N(C)C(=O)C[C@H](OC(=O)C(C)C)[C@]1(C)O[C@H]1[C@H](C)[C@@H]1C[C@@](O)(NC(=O)O1)[C@H](OC)/C=C/C=C(\C)C2OC(C)=O (stereo not given in full) | -0.4 | -0.7 | -1 | -0.6 | -1.3 | Non-toxic | Non-toxic | Non-toxic | Non-toxic | Non-toxic | Non-toxic | Non-toxic | Non-toxic | Non-toxic | Non-toxic | -1 | -0.9 | -0.8 | -0.9 | -0.5 | T/C (P388 [21]): <80%; T/C (P388 [22]): 170%; T/C (P388 [23]): 179%; T/C (P388 [24]): 166%; T/C (P388 [25]): 150%; T/C (P388 [26]): 162%; T/C (P388 [27]): 137%; T/C (P388 [28]): 133%; T/C (P388 [29]): 125%; T/C (P388 [30]): 125%; EC50 (KB): 0.0015 ng/mL (≈ 0.00216 nM); inhibition (Tubulin (Homo sapiens)): Active; Activity (Paracentrotus lividus): 1 ×10⁻⁷ mol/L
